Assay results as given in ChEMBL document CHEMBL1153750, “ent-kaurane and ent-pimarane diterpenoids from Siegesbeckia pubescens” (J Nat Prod, 2010).
Values after ≈ are worked out from the molar mass of the structure shown.

Key:
Type in all cases: functional, cell-based
B16 = assay: Cytotoxicity against mouse B16 cells after 44 hrs by MTT assay
Procedure, shortened: (§1)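 Exponential-phase cells seeded at 5 × 10⁴ per well and preincubated 24 h at 37 °C, 5% CO₂. Test agent added in triplicate at final 10, 50 and 100 μg/mL, incubated 44 h at 37 °C. MTT then added for 4 h at 37 °C, absorbance read at 490 nm. IC50 derived from percentage inhibition by linear regression.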

[1] = Cytotoxicity against rat HSC-T6 cells after 44 hrs by MTT assay; procedure, shortened: as §1
HeLa = assay: Cytotoxicity against human HeLa cells after 44 hrs by MTT assay; procedure, shortened: as §1
[2] = Mus musculus, B16, 44 h, read-out: IC50
[3] = Rattus norvegicus, HSC-T6, 44 h, read-out: IC50
[4] = Homo sapiens, HeLa, 44 h, read-out: IC50

Structure (SMILES): C[C@@]12CCC[C@@](C)(C(=O)O)[C@H]1CC[C@@]13C[C@H](CC[C@H]12)[C@@](O)(CO)C3
- IC50 (B16; [2]): > 100 µg/mL
- IC50 [1, 3]: > 100 µg/mL
- IC50 (HeLa; [4]): > 100 µg/mL

Structure (SMILES): CC(=O)O[C@H]1C(=O)[C@@]2(C)[C@H]([C@H](OC(=O)c3ccccc3)[C@]3(O)C[C@H](OC(=O)[C@H](O)[C@@H](NC(=O)c4ccccc4)c4ccccc4)C(C)=C1C3(C)C)[C@]1(OC(C)=O)CO[C@@H]1C[C@@H]2O [PACLITAXEL]
- IC50 (B16; [2]): 0.63 µg/mL (≈ 0.738 µM)
- IC50 [1, 3]: 0.75 µg/mL (≈ 0.878 µM)
- IC50 (HeLa; [4]): 0.61 µg/mL (≈ 0.714 µM)

Structure (SMILES): CC1(C)OC[C@@H]([C@]2(C)C=C3CC[C@@H]4C(C)(C)[C@H](O)CC[C@@]4(C)C3CC2)O1 (stereo partly drawn)
- IC50 (B16; [2]): 7.8 µg/mL (≈ 21.5 µM)
- IC50 [1, 3]: 12.6 µg/mL (≈ 34.8 µM)
- IC50 (HeLa; [4]): 11.7 µg/mL (≈ 32.3 µM)

Structure (SMILES): C[C@@]1(CO)C[C@@H](O)C[C@@]2(C)[C@@H]3CC[C@](C)([C@@H](O)CO)C=C3CC[C@H]12 [KIRENOL]
- IC50 (B16; [2]): > 100 µg/mL
- IC50 [1, 3]: > 100 µg/mL
- IC50 (HeLa; hela): Not Active

Structure (SMILES): CC1(C)[C@H](O)CC[C@@]2(C)[C@@H]3CC[C@](C)([C@@H](O)CO)C=C3CC[C@H]12 [DARUTIGENOL]
- IC50 (B16; b16): Not Active
- IC50 ([1]; hsc-t6): Not Active
- IC50 (HeLa; [4]): > 100 µg/mL

Structure (SMILES): CC(=O)OC[C@@]1(C(=O)O)CCC[C@@]2(C)[C@@H]3CC[C@H]4C[C@@]3(CC[C@H]12)C[C@H]4COC(=O)C(C)C
- IC50 (B16; [2]): 22.8 µg/mL (≈ 50.8 µM)
- IC50 [1, 3]: 24.6 µg/mL (≈ 54.8 µM)
- IC50 (HeLa; [4]): 24.6 µg/mL (≈ 54.8 µM)
